Consider one compound from ChEMBL document CHEMBL4680287, “Ibrexafungerp: An orally active β-1,3-glucan synthesis inhibitor” (Bioorg Med Chem Lett, 2021).

≈ marks a conversion by molar mass, not a printed value.

For test [1], the system named is Aspergillus fumigatus. Put plainly: Antifungal activity against Aspergillus fumigatus MF5668 infected in DBA/2N mouse assessed as mouse survival at 0.03 mg/kg, ip bid administered for 7 days starting from 15 to 30 mins post infection and measured up to 21 days relative to control. Type of test: functional. To be noted: 168 h, time 7 day. Put shortly:
(§1)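 DBA/2N mice were infected IV with A. fumigatus MF5668 (6.7 x 10^5 CFU/mouse) and treated IP bid for 7 days. Percent survival per dose group was scored at the end of the 21-day survival model and compared with the sham-treated control group.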

Test [2] concerns Aspergillus fumigatus. Put plainly: Antifungal activity against Aspergillus fumigatus MF5668 infected in DBA/2N mouse assessed as mouse survival at 0.5 mg/kg, ip bid administered for 7 days starting from 15 to 30 mins post infection and measured up to 21 days relative to control. Type of test: functional. Particulars: 168 h, time 7 day. Put shortly: as §1
Test [3] concerns Candida albicans. Put plainly: Antifungal activity against Candida albicans MY1055 infected in DBA/2 mouse model of disseminated candidiasis assessed as reduction in fungal burden in kidney by measuring log change in colony forming units at 0.125 mg/kg, ip bid for 7 days by TOKA. Particulars: time 7 day. Type of test: functional. Put shortly:
(§2)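 Murine disseminated candidiasis model (TOKA) in mice challenged with C. albicans MY1055 at 2.44 x 10^4 CFU/mouse. Dosed PO, or IP where stated. Kidneys collected aseptically 7 days after challenge and CFUs/g counted. Change in log CFU/g is relative to sham-treated controls; significance by two-tailed t test. Clearance is the percentage of kidneys below the detection limit.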

For test [4], the system named is Candida albicans. The experiment in a line: Antifungal activity against Candida albicans MY1055 infected in DBA/2 mouse model of disseminated candidiasis assessed as reduction in fungal burden in kidney by measuring log change in colony forming units at 0.125 mg/kg, po bid for 7 days by TOKA. Type of test: functional. Particulars: time 7 day. Put shortly:
as §2

The test system of test [5] is Candida albicans. Put plainly: Antifungal activity against Candida albicans MY1055 infected in DBA/2 mouse model of disseminated candidiasis assessed as reduction in fungal burden in kidney by measuring log change in colony forming units at 0.03 mg/kg, ip bid for 7 days by TOKA. Type of test: functional. Particulars: time 7 day. Put shortly: as §2
The test system of test [6] is Aspergillus fumigatus. The experiment in a line: Antifungal activity against Aspergillus fumigatus MF5668 infected in DBA/2N mouse assessed as mean survival time at 0.03 mg/kg, ip bid administered for 7 days starting from 15 to 30 mins post infection and measured up to 21 days. Type of test: functional. To be noted: time 7 day. Put shortly: (§3)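 DBA/2N mice were challenged IV with A. fumigatus MF5668 at 6.7 x 10^5 CFU/mouse, then dosed IP twice daily for 7 days. Survival was followed over a 21-day model, and mean survival time in days was recorded per dose group. A sham-treated control group was run alongside.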

Test [7] has as its system Candida albicans. The experiment in a line: Antifungal activity against Candida albicans MY1055 infected in ip dosed DBA/2 mouse model of disseminated candidiasis assessed as reduction in fungal burden in kidney administered bid for 7 days by TOKA. Type of test: functional. To be noted: 168 h, time 7 day. Put shortly: as §2
Test [8] has as its system Candida albicans. The experiment in a line: Antifungal activity against Candida albicans MY1055 infected in DBA/2 mouse model of disseminated candidiasis assessed as reduction in fungal burden in kidney by measuring log change in colony forming units at 0.03 mg/kg, po bid for 7 days by TOKA. To be noted: time 7 day. Type of test: functional. Put shortly: as §2
Test [9] has as its system Aspergillus fumigatus. The experiment in a line: Antifungal activity against Aspergillus fumigatus MF5668 assessed inhibition of fungal growth by measuring morphological changes measured after 24 hrs by microscopy. Type of test: functional. Particulars: read-out: MEC. Put shortly:
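Microdilution per CLSI protocols in RPMI medium. Read-out is the minimum effective concentration (MEC). Run without serum and with 50% human serum.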

The subject of test [10] is Candida albicans. The experiment in a line: Antifungal activity against Candida albicans MY1055 assessed as fungal growth inhibition measured after 24 hrs in presence of 50% mouse serum by liquid microdilution method. Type of test: functional. Put shortly:
(§4)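 Broth microdilution per CLSI protocols in RPMI medium. Read-out is the MIC, the lowest concentration completely inhibiting fungal growth. Run without serum and with added serum.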

In test [11] the test system is Candida albicans. The experiment in a line: Antifungal activity against Candida albicans MY1055 assessed as fungal growth inhibition measured after 24 hrs by liquid microdilution method. Type of test: functional. Put shortly:
as §4

The test system of test [12] is Aspergillus fumigatus. The experiment in a line: Antifungal activity against Aspergillus fumigatus MF5668 infected in ip dosed DBA/2N mouse assessed as 90% mouse survival administered bid administered for 7 days starting from 15 to 30 mins post infection and measured up to 21 days. Type of test: functional. Particulars: 168 h, time 7 day.
The test system of test [13] is Aspergillus fumigatus. The experiment in a line: Antifungal activity against Aspergillus fumigatus MF5668 infected in DBA/2N mouse assessed as mouse survival at 2 mg/kg, ip bid administered for 7 days starting from 15 to 30 mins post infection and measured up to 21 days relative to control. Type of test: functional. To be noted: 168 h, time 7 day. Put shortly:
as §1

Test [14] has as its system Candida albicans. Put plainly: Antifungal activity against Candida albicans MY1055 infected in DBA/2 mouse model of disseminated candidiasis assessed as reduction in fungal burden in kidney by measuring log change in colony forming units at 0.5 mg/kg, ip bid for 7 days by TOKA. Particulars: time 7 day. Type of test: functional. Put shortly: as §2
Test [15] deals with Aspergillus fumigatus. The experiment in a line: Antifungal activity against Aspergillus fumigatus MF5668 infected in ip dosed DBA/2N mouse assessed as 50% mouse survival administered bid administered for 7 days starting from 15 to 30 mins post infection and measured up to 21 days. To be noted: 168 h.
In test [16] the test system is Candida albicans. Put plainly: Antifungal activity against Candida albicans MY1055 infected in DBA/2 mouse model of disseminated candidiasis assessed as reduction in fungal burden in kidney by measuring log change in colony forming units at 0.0078 mg/kg, ip bid for 7 days by TOKA. Type of test: functional. To be noted: time 7 day. Put shortly: as §2
Test [17] can be described thus: Inhibition of beta-1,3-glucan synthase in Candida albicans MY1055 microsomal membrane assessed as inhibition of TCA-insoluble material formation using UDP-[3H]-glucose as substrate incubated for 2 hrs in presence of GTP by radioactivity-based assay. Type of test: microsomes, Microsome. Put shortly:
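GS IC50 measured using Candida albicans MY1055 microsomal membrane fragments as the enzyme source.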

Test [18] has as its system Aspergillus fumigatus. The experiment in a line: Antifungal activity against Aspergillus fumigatus MF5668 infected in DBA/2N mouse assessed as mouse survival at 0.125 mg/kg, ip bid administered for 7 days starting from 15 to 30 mins post infection and measured up to 21 days relative to control. Type of test: functional. Particulars: 168 h, time 7 day. Put shortly:
as §1

Test [19] has as its system Aspergillus fumigatus. The experiment in a line: Antifungal activity against Aspergillus fumigatus MF5668 infected in DBA/2N mouse assessed as mean survival time at 0.125 mg/kg, ip bid administered for 7 days starting from 15 to 30 mins post infection and measured up to 21 days. Type of test: functional. Particulars: time 7 day. Put shortly: as §3
Test [20] concerns Candida albicans. Put plainly: Antifungal activity against Candida albicans MY1055 infected in DBA/2 mouse model of disseminated candidiasis assessed as reduction in fungal burden in kidney by measuring log change in colony forming units at […], po bid for 7 days by TOKA. Type of test: functional. Particulars: time 7 day. Put shortly: as §2

In the case of `CC[C@H](C)C[C@H](C)CCCCCCCCC(=O)N[C@H]1C[C@@H](O)[C@@H](NCCN)NC(=O)[C@@H]2[C@@H](O)CCN2C(=O)[C@H]([C@H](O)CCN)NC(=O)[C@H]([C@H](O)[C@@H](O)c2ccc(O)cc2)NC(=O)[C@@H]2C[C@@H](O)CN2C(=O)[C@H]([C@@H](C)O)NC1=O` [CASPOFUNGIN], the survival at 0.03 mg/kg in [1] is 50%. The survival at 0.5 mg/kg in [2] amounted to 90%. The Activity in test [3] is listed as -4 deltalog10CFU; in test [4] it was -4.2 deltalog10CFU; in [5], -3.28 deltalog10CFU; in test [8], -2.3 deltalog10CFU; in test [14], -3.96 deltalog10CFU; in [16] it was -3.62 deltalog10CFU. Further, the Activity in [20] is -4.2 deltalog10CFU. Besides, the MST in test [6] was found to be 13.1 days; in [19], 14.7 days. For the same compound, in [7], the ED99 was under 0.1 µg/kg. Also, the minimal effective concentration in [9] is under 0.03 µg/mL. Further, the MIC in test [10] was determined as 0.25 µg/mL; in test [11], 0.06 µg/mL (≈ 0.0549 µM). For the same compound, the ED90 in [12] was found to be 0.83 mg/kg. The survival at 2 mg/kg in test [13] came to 90%. Further, the ED50 in test [15] was 0.07 mg/kg. For the same compound, the IC50 in test [17] was found to be 1 ng/mL. Besides, the survival at 0.125 mg/kg in [18] was found to be 60%.
